Experimental data: article PMC4565189 (Biochemistry, 2013)
No end group written: not given here.

Experiments:
purified α-synuclein = test: CoCl2-induced aggregation of purified α-synuclein, SDS gel; type: biochemical
[1] = test system: α-synuclein self-association in SK-N-SH cells; type: cell-based, human
PLCβ1 [2] = test: Western blot of PLCβ1 level in SK-N-SH cells under oxidative stress; type: cell-based, human
α-synuclein = type: cell-based, human
PLCβ1 [3] = type: biochemical
[4] = test system: PLCβ1-α-synuclein association; test: In vitro FRET: CPM-PLCβ1 / Dabcyl-α-synuclein association; type: binding; settings: 200 µM and 500 µM peptide
[5] = test system: α-synuclein self-association in PC12 cells; test: GFP-α-synuclein/mCherry-α-synuclein FRET in PC12 cells; type: cell-based, human; settings: 50 µM peptide microinjected, viewed within 2 h
In short: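 PC12 cells (DMEM, 10% horse serum, 5% FBS, 37 °C, 5% CO₂) are electroporated with eGFP- and mCherry-α-synuclein and plated on glass-bottom dishes 24 h later. Medium is switched to phenol-free L-15. Peptide (50 µM in pipette; 100 mM KCl, 5 mM K₂HPO₄, pH 7.4, 5 µM DAPI marker) is injected into cytoplasm for 0.4 s (30/15 hPa). Viable cells are selected, then confocal FRET is imaged within 2 h.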

PLCβ1 [6] = settings: in cells; ref [16]; cited from earlier work
PLCβ [7] = settings: inhibition can be overcome by G proteins; ref [15]; cited from earlier work
PLCβ1-C3PO interaction = settings: in vitro FRET; ref Sahu, Guo, and Scarlata, unpublished results; cited from earlier work
neuronal cells = settings: overexpression of α-synuclein; ref [34]; cited from earlier work
PLCβ [8] = settings: among α-synuclein binding partners; ref [15]; cited from earlier work

[Cl-].[Cl-].[Co+2] [CoCl2]
α-Synuclein aggregation induced by CoCl2 (purified α-synuclein): produces visible α-synuclein aggregation | GFP-α-synuclein/mCherry-α-synuclein FRET, oxidative stress [1]: significant increase in FRET | Cellular level of PLCβ1 (PLCβ1 [2]): significantly reduces the cellular level of PLCβ1 | Amount of α-synuclein (α-synuclein): little effect on the amount of α-synuclein | α-Synuclein tetramers vs monomers (α-synuclein): increase in α-synuclein tetramers at the expense of monomers | Amount of native PLCβ1 (PLCβ1 [3]): reduces the amount of native PLCβ1

CKKVVLPTLASLR [peptide]
PLCβ1-α-synuclein association [4]: inhibits PLCβ1-α-synuclein association | GFP-α-synuclein/mCherry-α-synuclein FRET, peptide [5]: the same within error

α-synuclein
Decrease of PLCβ1 level due to oxidation, effect of α-synuclein (PLCβ1 [2]; oxidative stress, α-synuclein present): more pronounced in the presence of α-synuclein | Intracellular level of PLCβ1 (PLCβ1 [6]): raises the intracellular level of the enzyme | PLCβ1 degradation by calpain (PLCβ1 [6]): prevents PLCβ1 degradation by calpain | PLCβ activity (PLCβ [7]): inhibits PLCβ activity | Interaction of Alexa488-PLCβ1 with Alexa546-C3PO (PLCβ1-C3PO interaction): prevents Alexa488-PLCβ1 from interacting with Alexa546-C3PO | Inclusions and neuronal death on overexpression (neuronal cells): cause inclusions and neuronal death | Affinity of PLCβ for α-synuclein (PLCβ [8]): one of the strongest affinities
